Many of the other results were omitted from the sample, so hits are more common in it than they were.
UPR XBP1 act – activators of adaptive XBP1 UPR arm, primary screen, cell-based, CHO-XBP1 luciferase reporter, luminescence, uHTS | IRE1-XBP1 UPR activation; percent of tunicamycin response, DMSO as zero | AID 463104, 2010 | activation, % at 20 µM | 330,000 compounds, 0.33% hits;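 active = versus positive control, 20 µM dose yields 30% or more activation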;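 also: 100% = tunicamycin at 10 µg/mL and 0% = DMSO only wells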
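Material: CHO cell line with stable XBP1 luciferase reporter; buffer or medium: F12 medium containing 10% fetal bovine serum; compound: single point, 20 µM final compound, 1% DMSO; incubation: 6 h treatment, 37 °C; measured by: glow luminescence from Steady-Glo reagent; evaluation: activation, % of tunicamycin; control set: tunicamycin high, DMSO low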
CHOP inh – inhibitors of CHOP promoter induction, primary screen, cell-based, unfolded protein response, luciferase reporter. CHO-K1 CHOP-promoter luciferase, tunicamycin-induced, 15-18 h. 220,000 compounds, 3.8% hits. inhibition, % at 10 µM. AID 2732, 2010;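 active = compounds that reduced the stress-induced luciferase reporter signal by more than about 70% of percent inhibition, limit read from the data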;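 also: 0% = tunicamycin plus vehicle and 100% = wells without tunicamycin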
Dynein transport – inhibitors of GR-EGFP nuclear translocation, primary screen, dynein cargo transport inhibitor project, imaging, high-content, 3617.4 mouse cells. test concentration mostly 20 µM; stimulated with dexamethasone, 1 µM; hits give low values. z-score, hits read low. 220,000 compounds, 0.47% hits;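 active = plate z-score of nuclear minus cytoplasmic receptor signal below a set negative limit, without overly bright fluorescence or cell loss, cut at about -3.5 in these data, passing the limit was not always enough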;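 also: z-score of nuclear minus cytoplasmic ring GR-EGFP intensity difference per well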
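medium = tetracycline-free induction medium containing charcoal-stripped FBS | probe or stimulus = dexamethasone, 1.0 µM final | timing = 48 h induction, then 1 h compound, then 30 min agonist, 37 °C | detection = automated 10x imaging of fixed Hoechst-stained cells | read-out basis = nuclear versus cytoplasmic GR-EGFP signal, averaged per well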
L major viab – Leishmania major promastigote growth inhibition, primary screen. Leishmania major promastigotes, resazurin fluorescence viability. inhibition, % at 10 µM. 200,000 compounds, 9% hits; in the data active = inhibition above about 50%;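 also: promastigotes grown with compound for 44 hours at 28 °C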
T cruzi repl – inhibitors of intracellular T. cruzi growth, primary screen, luminescence, NIH3T3 host cells; T. cruzi beta-gal in NIH3T3, 90 h; inhibition, % (no concentration beside the values); 300,000 compounds, 1.4% hits;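 active = mean inhibition across valid replicates above about 55%, limit read from the data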;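 also: signal also drops with host cell toxicity which is not excluded here; 0% = plate median of DMSO wells and 100% = zero luminescence signal; higher percent means less beta-gal luminescence so fewer parasites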
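assay system = mouse NIH/3T3 fibroblasts infected with β-gal-expressing T. cruzi Tulahuen C4 | input = 5,000 NIH/3T3 host cells per well | buffer or medium = DMEM plus 2% FBS | timing = 3 h host attachment, then at least 90 h co-culture | measured by = GalScreen luminescence, 60 min | evaluation = luminescence reflecting intracellular parasite burden, expressed as percent inhibition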
UPR CHOP act – activators of apoptotic CHOP UPR arm, primary screen, cell-based, CHO-CHOP luciferase reporter, luminescence, uHTS; UPR activation; percent of tunicamycin response over DMSO baseline; activation, % at 10 µM; 330,000 compounds, 0.34% hits; AID 449763, 2010;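 active = at 10 µM dose, activation of 40% or more, normalized to positive control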;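 also: 100% = tunicamycin at 10 µg/mL and 0% = DMSO alone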
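Test system: CHO CHOP reporter cells. Input: 500 CHO-CHOP cells per well. Medium: F12 with 10% FBS. Technique: luciferase luminescence. Measure: percent activation relative to tunicamycin control. Dosing: 10 µM compound, 0.5% DMSO. Timing: 16-18 h cell attachment, then 6 h compound exposure, 37 °C.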
Numbers without * were called inactive; . = not tested or not shown.

SMILES	UPR XBP1 act	CHOP inh	Dynein transport	L major viab	T cruzi repl	UPR CHOP act
Cc1cc(N/N=C/c2cccc(Cl)c2)nc(NCc2ccccc2)n1	-3	50	0.07	77*	47	1
O=C(Cc1cccs1)Nc1cccc(-c2nc3ccccc3o2)c1	1	90*	-0.37	-5	4	2
CC1(C)Cc2cccc(OCC(O)CN3CCN(c4ccccn4)CC3)c2O1 (configuration not stated)	.	18	-0.88	85*	13	.
Cc1ccc(Cl)cc1N1CCN(Cc2nnnn2Cc2ccco2)CC1	.	72*	0.31	5	19	.
O=C(N/N=C/c1cccc(O)c1)c1cc(-c2ccccc2)nc2ccccc12	-2	.	.	.	-1	5
COc1n[nH]c(C(=O)NCc2ccccc2)c1[N+](=O)[O-]	-1	6	-0.21	-4	3	1
O=C(Nc1cccc2ncccc12)c1cc([N+](=O)[O-])ccc1Cl	-5	.	.	.	-8	0
COc1ccccc1-n1cc(-c2ccccc2)c2c(=S)nc[nH]c21	-5	.	.	.	-37	0
CC1=C(C#N)C(c2ccc(O)cc2)C2=C(CCCC2=O)N1 (configuration not stated)	-1	59	-0.15	-4	14	1
CC1(C)CC(N2CCCC2)=CC(=[N+]2CCCC2)C1	-1	15	-0.24	99*	67*	-1
CCC(CO)NCc1ccc(OCC(O)c2ccccc2)c(OC)c1 (configuration not stated)	-5	.	.	.	-9	-2
COc1cccc(NC(=O)Nc2ccc3nc(C)c(C)nc3c2)c1	2	.	.	.	5	4
CCN1CCc2c(OCC(=O)N3CCCCC3)cccc2C1=O	-3	5	-0.88	0	-11	1
COc1ccc(NC(=O)Cn2nnc(-c3ccccc3NS(=O)(=O)c3ccc(OC)cc3)n2)cc1	6	15	-0.15	69*	18	-1
CN1C(=O)C2(OCC(COc3ccc(Cl)cc3)O2)c2ccccc21 (configuration not stated)	2	81*	-0.2	4	8	1
O=C(NNc1cc(N2CCCC2)nc(N2CCCC2)n1)c1ccc([N+](=O)[O-])cc1	-4	19	-0.45	31	26	4
O=C(CSc1nnc2c(n1)[nH]c1ccccc12)OCc1ccccc1	0	-1	0.088	79*	-8	3
COc1ccc2c(c1OC)C(=O)OC2C1c2c(cc3c(c2OC)OCO3)CCN1C (configuration not stated)	-1	9	0.056	5	0	1
O=C(CC12CC3CC(CC(C3)C1)C2)NCc1ccc(F)cc1	-2	.	.	.	-4	-2
Cc1ccc(NC(=O)[C@@H]2CCCN2S(=O)(=O)c2ccccc2C(F)(F)F)cc1S(=O)(=O)N1CCOCC1	0	30	-0.22	98*	-4	0
CCCCN1C2=C(C(=O)CC(C)(C)C2)C(c2ccccc2)C2=C1c1ccccc1C2=O (configuration not stated)	0	32	-0.62	84*	36	0
Cc1ccc(NC(=O)/C(=C\c2cccs2)NC(=O)c2ccccc2)cc1	0	18	0.87	83*	1	1
Oc1ccc(CN2CCCCC2)c2cccnc12	17	9	1	101*	68*	7
O=C1CC(N2CCSCC2)C(=O)N1c1ccc(F)cc1 (configuration not stated)	1	10	-1.3	.	6	0
O=C1c2ccccc2NC(c2ccc(-c3cccc([N+](=O)[O-])c3)o2)N1O (configuration not stated)	1	5	2.2	82*	-11	-1
SMILES	UPR XBP1 act	CHOP inh	Dynein transport	L major viab	T cruzi repl	UPR CHOP act
CCN(CC)CC(O)COCCC12CC3CC(CC(C3)C1)C2 (configuration not stated)	-1	-16	-1	93*	53	-2
CC(CCCN(C)C)C(Cc1ccccc1)c1ccccc1 (configuration not stated)	0	.	.	.	30	1
Cc1cc(CN(C)C)c(O)c(C2(C)CCCCC2)c1	0	51	-0.78	3	-5	-1
O=c1cc(N2CCCCC2)c(-c2ccccc2)nn1Cc1ccc(Cl)cc1	-1	71*	-0.99	7	48	2
COC(=O)c1ccc(OCCN2CCCCCC2)cc1	0	-10	1.1	88*	13	-1
O=C(NNc1nc2cc3c(cc2s1)OCO3)c1ccc(F)cc1	2	-6	2.2	77*	-4	1
Cc1c(Nc2cc(Cl)c3nonc3c2[N+](=O)[O-])c(=O)n(-c2ccccc2)n1C	-9	108*	-6*	79*	.	-10
NC(=O)COC(=O)c1sc2ccccc2c1Cl	0	3	-0.54	2	-16	2
Cn1cnc2c(=O)sc3ccccc3c21	0	.	.	.	-8	1
CCC(C)(C(=O)NC1CCCC1)N(C(C)=O)c1ccc(C)cc1 (configuration not stated)	1	-4	-0.29	-4	-9	-1
Cn1cc(CC(=O)NCCN2CCOCC2)c2ccccc21	0	-7	-0.48	-5	-22	-2
COc1cccc(Oc2ncnc(N)c2[N+](=O)[O-])c1	-8	.	.	.	-17	-1
c1ccc(-c2csc3ncnc(NCC4COc5ccccc5O4)c23)cc1 (configuration not stated)	.	93*	-0.75	17	-16	.
CCCN(CCC)c1nc(-c2ccccn2)nc2ccccc12	7	.	.	.	58*	69*
CCN(CC)S(=O)(=O)c1cc([N+](=O)[O-])ccc1NNC(=O)Nc1ccccc1OC	-3	41	0.091	80*	16	-2
COc1ccc(C(=O)OCC(=O)Nc2c(C)n(C)n(-c3ccccc3)c2=O)cc1OC	-3	.	.	.	.	0
COc1ccc(/C=C/C(=O)NC(=S)Nc2cc3oc4ccccc4c3cc2OC)cc1	-1	24	-0.14	50*	-14	0
N#CC(C#N)=C(Nc1ccc(F)cc1)SCc1cccc(Br)c1	.	71*	0.11	31	-53	.
O=C1c2cccc3cc([N+](=O)[O-])cc(c23)C(=O)N1CCN1CCCC1	-2	-138	-1.3	.	56*	-1
COCc1cc(C)nc(N/N=C/c2ccc(Cl)c(Cl)c2)c1C#N	-3	10	-0.43	85*	-6	-1
CC1COC(=O)C(NNc2ccc(Cl)c(Cl)c2)=N1 (configuration not stated)	-2	19	-0.56	100*	-9	0

Compound activity (PubChem BioAssay)
